Source: ChEMBL document CHEMBL2390954, “Discovery of a synthetic Aminopeptidase N inhibitor LB-4b as a potential anticancer agent” (Bioorg Med Chem Lett, 2013)
The source made the active and inactive calls. The rule behind the calls is not given here.

Columns and labels:
[1] = tested on: HUVEC; assay: Acute cytotoxicity against HUVEC at 100 ug/ml after 8 hrs by microscopic analysis; assay type: cell-based; details: human
Method in brief: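 Acute cytotoxicity judged by microscopic inspection of treated samples during the assay period on Matrigel.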

[2] = tested on: Aorta; assay: Antiangiogenic activity against Sprague-Dawley rat aortic rings assessed as inhibition of new microvessel growth at 100 ug/ml after 6 days; assay type: functional, tissue-based
Method in brief: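 Rat aortic rings embedded on Matrigel; microvessel outgrowth from the ring scored and expressed as inhibition rate versus control; mean with SD from three independent experiments.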

[3] = tested on: HUVEC; assay: Antiangiogenic activity in HUVEC assessed as inhibition of tube formation at 100 ug/ml after 8 hrs by microscopic analysis; assay type: functional, cell-based; details: Homo sapiens
Method in brief: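 HUVECs plated on Matrigel to form capillary tube-like structures; tubular structure formation scored as inhibition rate versus untreated control; mean with SD from three independent experiments.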

[4] = tested on: ES2; assay: Antiinvasive activity against human ES2 cells in matrigel-coated transwell chamber after 8 hrs by Crystal violet staining-based microscopy; assay type: functional, cell-based
Method in brief: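 Invasion assessed in Matrigel-coated Transwell chambers; ES-2 cells allowed to invade the Matrigel and reach the other side of the membrane over 8 h; graded doses tested.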

[5] = tested on: ES2; assay: Antimigratory activity against human ES2 cells in transwell chamber at 100 ug/ml after 3 hrs by Crystal violet staining-based microscopy; assay type: functional, cell-based
Method in brief: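 ES-2 cells placed in Transwell chambers with 8 µm micropore membranes, no Matrigel coating; cells crossing the membrane counted as migration rate relative to control; mean with SD from three independent experiments.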

[6] = Cytotoxicity against human ES2 cells after 24 hrs by MTT assay; assay type: functional; details: ES-2, 24 h
[7] = target: T1, Aminopeptidase N (Homo sapiens, UniProt P15144); assay: Ratio of betastatin IC50 to compound IC50 for APN in human ES-2 cells; assay type: cell-based
T1 sequence (P15144 whole entry): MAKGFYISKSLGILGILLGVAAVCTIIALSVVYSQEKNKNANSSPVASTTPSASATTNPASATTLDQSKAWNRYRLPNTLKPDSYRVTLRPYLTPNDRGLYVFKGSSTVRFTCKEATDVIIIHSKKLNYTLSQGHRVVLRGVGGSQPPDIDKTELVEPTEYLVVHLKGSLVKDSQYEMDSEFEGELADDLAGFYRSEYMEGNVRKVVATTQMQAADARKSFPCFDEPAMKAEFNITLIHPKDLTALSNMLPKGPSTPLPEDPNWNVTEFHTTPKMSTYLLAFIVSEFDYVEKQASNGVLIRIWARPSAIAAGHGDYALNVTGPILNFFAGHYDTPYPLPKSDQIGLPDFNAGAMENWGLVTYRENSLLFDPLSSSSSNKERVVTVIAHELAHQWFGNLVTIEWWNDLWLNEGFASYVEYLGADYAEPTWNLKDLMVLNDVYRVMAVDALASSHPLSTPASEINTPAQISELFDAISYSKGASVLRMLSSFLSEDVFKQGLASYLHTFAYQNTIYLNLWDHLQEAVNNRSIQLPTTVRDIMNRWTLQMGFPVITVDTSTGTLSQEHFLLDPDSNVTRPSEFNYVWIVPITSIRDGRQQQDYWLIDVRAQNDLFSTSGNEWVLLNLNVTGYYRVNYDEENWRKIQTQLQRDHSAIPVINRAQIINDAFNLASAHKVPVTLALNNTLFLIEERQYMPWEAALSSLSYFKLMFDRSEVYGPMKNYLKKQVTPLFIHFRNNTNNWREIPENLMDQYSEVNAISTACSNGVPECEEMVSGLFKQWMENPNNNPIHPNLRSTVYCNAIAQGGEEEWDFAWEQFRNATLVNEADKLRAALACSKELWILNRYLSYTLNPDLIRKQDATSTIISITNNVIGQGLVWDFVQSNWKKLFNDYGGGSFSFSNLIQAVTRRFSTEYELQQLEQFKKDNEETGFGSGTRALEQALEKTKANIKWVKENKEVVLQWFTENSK

[8] = target: 72 kDa type IV collagenase (Homo sapiens, UniProt P08253); assay: Inhibition of recombinant MMP2 (unknown origin) using […] as substrate incubated for 5 mins prior to substrate addition measured after 60 mins by UV-Vis spectrophotometry
72 kDa type IV collagenase, sequence (P08253 whole entry): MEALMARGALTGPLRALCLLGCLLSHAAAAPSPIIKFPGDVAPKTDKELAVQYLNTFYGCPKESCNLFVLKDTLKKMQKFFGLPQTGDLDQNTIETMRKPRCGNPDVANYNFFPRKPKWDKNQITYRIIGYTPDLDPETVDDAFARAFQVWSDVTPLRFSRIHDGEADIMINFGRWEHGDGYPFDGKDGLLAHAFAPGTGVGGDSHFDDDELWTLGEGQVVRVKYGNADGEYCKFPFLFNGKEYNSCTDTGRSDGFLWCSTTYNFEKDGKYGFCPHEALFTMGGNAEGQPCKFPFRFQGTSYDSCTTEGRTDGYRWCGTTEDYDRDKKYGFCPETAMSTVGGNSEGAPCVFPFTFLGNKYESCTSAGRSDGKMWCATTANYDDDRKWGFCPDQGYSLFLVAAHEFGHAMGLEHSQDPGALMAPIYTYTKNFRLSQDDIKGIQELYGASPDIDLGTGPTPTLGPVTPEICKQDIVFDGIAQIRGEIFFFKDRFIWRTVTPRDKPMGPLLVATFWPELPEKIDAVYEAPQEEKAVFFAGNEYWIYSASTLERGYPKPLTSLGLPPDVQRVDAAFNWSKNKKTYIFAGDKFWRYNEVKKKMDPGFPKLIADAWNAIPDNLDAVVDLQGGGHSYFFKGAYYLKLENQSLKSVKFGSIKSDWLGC

[9] = target: T2, Aminopeptidase N (Sus scrofa, UniProt P15145); assay: Inhibition of pig kidney APN using L-Leu-p-nitroanilide as substrate incubated for 5 mins prior to substrate addition measured after 30 mins by UV-Vis spectrophotometry
T2 sequence (P15145 whole entry): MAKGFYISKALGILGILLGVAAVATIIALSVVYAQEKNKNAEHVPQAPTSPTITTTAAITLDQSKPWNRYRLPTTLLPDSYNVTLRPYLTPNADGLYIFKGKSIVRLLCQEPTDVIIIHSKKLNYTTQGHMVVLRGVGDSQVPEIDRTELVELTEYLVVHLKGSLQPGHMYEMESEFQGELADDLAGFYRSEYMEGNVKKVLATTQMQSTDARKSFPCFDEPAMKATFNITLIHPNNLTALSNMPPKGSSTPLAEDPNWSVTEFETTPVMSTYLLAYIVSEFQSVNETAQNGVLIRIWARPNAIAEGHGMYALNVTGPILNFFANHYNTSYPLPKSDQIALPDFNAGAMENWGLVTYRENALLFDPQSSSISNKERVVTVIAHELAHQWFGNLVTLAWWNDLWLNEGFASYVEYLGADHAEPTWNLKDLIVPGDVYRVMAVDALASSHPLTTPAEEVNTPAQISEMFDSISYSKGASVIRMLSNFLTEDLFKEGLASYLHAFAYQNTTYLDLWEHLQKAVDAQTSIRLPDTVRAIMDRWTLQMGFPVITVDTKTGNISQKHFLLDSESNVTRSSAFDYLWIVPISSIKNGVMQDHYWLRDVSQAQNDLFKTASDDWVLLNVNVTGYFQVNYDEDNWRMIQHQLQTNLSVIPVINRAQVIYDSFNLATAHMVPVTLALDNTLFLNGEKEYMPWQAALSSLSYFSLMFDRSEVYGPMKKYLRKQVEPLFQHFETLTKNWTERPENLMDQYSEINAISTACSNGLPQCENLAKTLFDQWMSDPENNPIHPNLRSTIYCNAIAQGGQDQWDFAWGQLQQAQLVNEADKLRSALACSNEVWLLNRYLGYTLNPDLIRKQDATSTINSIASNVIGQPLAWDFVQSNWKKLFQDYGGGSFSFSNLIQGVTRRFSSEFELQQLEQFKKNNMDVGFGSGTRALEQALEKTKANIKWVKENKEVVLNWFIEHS

[10] = target: T1, Aminopeptidase N; assay: Inhibition of APN in human ES-2 cells using L-Leu-p-nitroanilide as substrate incubated for 5 mins prior to substrate addition measured after 1 hr by UV-Vis spectrophotometry; assay type: cell-based

Ratio IC50 [7] | IC50 [8] [µM] | IC50 [9] [µM] | IC50 [10] [µM] | Compound | Activity [1] | Activity [2] | Activity [3] | Activity [4] | Activity [5] | GI50 [6] [µM]
 |  |  |  | CC(C)C[C@H](NC(=O)[C@@H](O)[C@H](N)Cc1ccccc1)C(=O)O [UBENIMEX] | Non-toxic | Active | Active | Dose-dependent effect | inactive | 350
10 | > 500 | 0.85 | 3 | CC(C)C[C@H](NC(=O)NCc1ccccc1)C(=O)NO | Non-toxic | Active | Active | Dose-dependent effect | inactive | > 1000
